Three compounds from ChEMBL document CHEMBL1125796, “Antitumor properties of 2(1H)-pyrimidinone riboside (zebularine) and its fluorinated analogues” (1991) can be followed below.

Where “and” joins values, the source holds several entries; their conditions need not be identical. Identical values can stand only once.

Assay [1] relates to Mus musculus. The assay can be described thus: Percent increase in life span of drug-treated mice relative to tumored, vehicle treated controls at a dose of 200 mg/kg ip. In kind it is functional. The method in brief: (§1)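 Tumors implanted day 0: B16 melanoma as 0.5 mL of 1:10 brei into BDF1 mice; L1210 or P388 leukemia as 10^6 cells into CDF1 mice, ip or sc. Drug was given in physiologic saline by ip or oral route, QD 1-9. %ILS was calculated against saline-treated tumored controls, with body-weight change difference as the toxicity read-out. Six mice per dose in most experiments.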

Assay [2] has as its system Mus musculus. The assay can be described thus: Percent increase in life span of drug-treated mice relative to tumored, vehicle treated controls at a dose of 400 mg/kg ip. The class given is functional. As to conditions: 400 mg/kg. The method in brief:
as §1

Assay [3] relates to Mus musculus. The assay can be described thus: Percent increase in life span of drug-treated mice relative to tumored, vehicle treated controls at a dose of 600 mg/kg ip. In kind it is functional. The method in brief:
as §1

The subject of assay [4] is Mus musculus. In words: Percent increase in life span of drug-treated mice relative to tumored, vehicle treated controls at a dose of 800 mg/kg ip. In kind it is functional. As to conditions: 800 mg/kg. The method in brief:
as §1

Assay [5] relates to Mus musculus. The assay can be described thus: Antitumor activity against P388 tumor in mice, at a dose of 200 mg/kg per ip administration. In kind it is functional. As to conditions: route intraperitoneal. The method in brief:
(§2)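 Tumors implanted ip on day 0: B16 melanoma (0.5 mL of 1:10 brei) in BDF1 mice, and L1210 or P388 leukemia (10^6 cells) in CDF1 mice. Compound was given ip in physiologic saline daily on days 1–9. Read-out was % increase in life span versus vehicle-treated tumored controls, with body-weight change difference also recorded. Six mice per dose, three in some P388 groups.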

Assay [6] relates to Mus musculus. The assay can be described thus: (§3) Antitumor activity against P388 tumor in mice, at a dose of 400 mg/kg per ip administration. In kind it is functional. To be noted: route intraperitoneal. The method in brief:
as §2

The subject of assay [7] is Mus musculus. In words: Antitumor activity against P388 tumor in mice, at a dose of 600 mg/kg per ip administration. In kind it is functional. As to conditions: route intraperitoneal. The method in brief: as §2
The test system of assay [8] is Mus musculus. The assay is described as §3. In kind it is functional. To be noted: route intraperitoneal. The method in brief: as §2
The source holds these as a separate data set.

Assay [9] relates to Mus musculus. The assay can be described thus: Antitumor activity against ara-c resistance L1210 tumor in mice, at a dose of 200 mg/kg per ip administration. In kind it is functional. As to conditions: route intraperitoneal. The method in brief:
(§4)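 An ara-C-resistant L1210 leukemia line (10^6 cells) was implanted ip on day 0 in CDF1 mice. Compound was given ip in physiologic saline daily on days 1–9. Read-out was % increase in life span versus saline-treated tumored controls, plus body-weight change difference.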

Assay [10] relates to Mus musculus. The assay can be described thus: Antitumor activity against ara-c resistance L1210 tumor in mice, at a dose of 400 mg/kg per ip administration. The class given is functional. As to conditions: route intraperitoneal. The method in brief:
as §4

Assay [11] relates to Mus musculus. The assay can be described thus: Antitumor activity against ara-c resistance L1210 tumor in mice, at a dose of 800 mg/kg per ip administration. The class given is functional. To be noted: route intraperitoneal. The method in brief:
as §4

Assay [12] concerns Mus musculus. The assay can be described thus: Antitumor activity against L1210 tumor in mice, at a dose of 400 mg/kg per ip administration. In kind it is functional. To be noted: route intraperitoneal. The method in brief:
as §2

For assay [13], the system named is Mus musculus. In words: Antitumor activity against L1210 tumor in mice, at a dose of 800 mg/kg per ip administration. In kind it is functional. As to conditions: route intraperitoneal. The method in brief:
as §2

Assay [14] has as its system Mus musculus. In words: Antitumor activity against […] tumor in mice, at a dose of 400 mg/kg per ip administration. As to conditions: route intraperitoneal. The class given is functional. The method in brief: as §2
Assay [15] has as its system Mus musculus. The assay can be described thus: Antitumor activity against B16 tumor in mice, at a dose of 200 mg/kg per ip administration. The class given is functional. As to conditions: route intraperitoneal. The method in brief: as §2
In assay [16] the test system is Mus musculus. The assay can be described thus: Antitumor activity against B16 tumor in mice, at a dose of 400 mg/kg per ip administration. In kind it is functional. As to conditions: route intraperitoneal. The method in brief: as §2
For assay [17], the system named is Mus musculus. In words: Antitumor activity against B16 tumor in mice, at a dose of 800 mg/kg per ip administration. In kind it is functional. To be noted: route intraperitoneal. The method in brief:
as §2

Assay [18] relates to Mus musculus. The assay can be described thus: Antitumor activity against L1210 tumor in mice, at a dose of 1600 mg/kg per oral administration.
Assay [19] has as its system Mus musculus. In words: Percent increase in life span of drug-treated mice relative to tumored, vehicle treated controls at a dose of 1600 mg/kg orally. As to conditions: oral.
Assay [20] has as its system Mus musculus. In words: Percent increase in life span of drug-treated mice relative to tumored, vehicle treated controls at a dose of 800 mg/kg, ip administration.
Assay [21] relates to Mus musculus. The assay can be described thus: Percent increase in life span of drug-treated mice relative to tumored, vehicle treated controls at a dose of 800 mg/kg oral administration.
Assay [22] deals with Mus musculus. The assay can be described thus: Percent increase in life span of drug-treated mice relative to tumored, vehicle treated controls at a dose of 500 mg/kg oral treatment. In kind it is functional. The method in brief: (§5)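 CDF1 mice were implanted ip with 10^6 L1210 cells on day 0. Oral treatment was given on day 1 only, 24 h after implantation. In combinations, the deaminase inhibitor was given as two 250 mg/kg doses 30 min apart, as one dose immediately before ara-C, or as half the dose 30 min before and half immediately after ara-C. %ILS was calculated versus vehicle-treated tumored controls.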

For assay [23], the system named is Mus musculus. The assay can be described thus: Percent increase in life span of drug-treated mice relative to tumored, vehicle treated controls at a dose of 500 mg/kg orally in the presence of 500 mg/kg of zebularine. As to conditions: po. In kind it is functional. The method in brief: as §5
In assay [24] the test system is Mus musculus. The assay can be described thus: Percent increase in life span of drug-treated mice relative to tumored, vehicle treated controls at a dose of 100 mg/kg oral treatment. In kind it is functional. The method in brief: as §5
For assay [25], the system named is Mus musculus. The assay can be described thus: Antitumor activity against L1210 tumor in mice, at a dose of 500 mg/kg peroral administration in the presence of 100 mg/kg of zebularine. In kind it is functional.
Assay [26] relates to Mus musculus. The assay can be described thus: Antitumor activity against L1210 tumor in mice, at a dose of 500 mg/kg peroral administration in the presence of 10 mg/kg of zebularine. The class given is functional.
In assay [27] the test system is Mus musculus. The assay can be described thus: Antitumor activity against L1210 tumor in mice, at a dose of 500 mg/kg peroral administration. The class given is functional. To be noted: route oral. The method in brief: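 CDF1 mice received L1210 leukemia ip. Treatment was oral on day 1 only, 24 h after implantation, with ara-C at 500 mg/kg. Zebularine was given as a single dose immediately before ara-C, or as divided doses (e.g. 2 × 250 mg/kg 30 min apart, or half 30 min before and half immediately after). Read-out was % increase in life span.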

Assay [28] deals with Mus musculus. The assay can be described thus: Percent increase in life span of drug-treated mice relative to tumored, vehicle treated controls at a dose of 3.13 mg/kg ip. In kind it is functional. The method in brief: as §1
Assay [29] relates to Mus musculus. The assay can be described thus: Percent increase in life span of drug-treated mice relative to tumored, vehicle treated controls at a dose of 6.25 mg/kg ip. In kind it is functional. The method in brief:
as §1

As for `O=c1ncccn1[C@@H]1O[C@H](CO)[C@@H](O)[C@H]1O` [ZEBULARINE], the ILS in the assay on Mus musculus [1] (200 mg/kg) was 34% and 25% and 40%; in the assay with Mus musculus [2] it was 66% [middle of 7 runs]; in the assay on Mus musculus [4] it was 77% [middle of 5 runs]. In the assay on Mus musculus [1] (Mus musculus, ip), this compound came in with an ILS at 200 mg/kg of 36%. In the assay with Mus musculus [3], this compound showed an ILS at 600 mg/kg of 45%. The Weight change difference with Mus musculus [5] is -2 g and -0.7 g; with Mus musculus [6] it was -2.3 g; in the assay on Mus musculus [7] it was -1.3 g; in the assay on Mus musculus [8], -1.2 g; with Mus musculus [9], -1.6 g; in the assay with Mus musculus [10], -1.8 g. Further, the Weight change difference was -3.4 g in the assay on Mus musculus [11]; -0.4 g in the assay on Mus musculus [12]; -2.8 g in the assay with Mus musculus [13]; -2.1 g in the assay with Mus musculus [14]; -0.5 g in the assay with Mus musculus [15]; -0.1 g and -0.2 g with Mus musculus [16]. The Weight change difference is listed as 0 g in the assay with Mus musculus [17] and -2.3 g in the assay on Mus musculus [18]. The ILS at 1600 mg/kg in the assay with Mus musculus [19] came to 112%. The increase in life span (ILS) at 800 mg/kg in the assay on Mus musculus [20] turned out to be 110%; in the assay on Mus musculus [21], 81%.
Consider `Nc1ccn([C@@H]2O[C@H](CO)[C@@H](O)[C@@H]2O)c(=O)n1` [CYTARABINE], for which the ILS with Mus musculus [22] was 44% and 74% and 80%; in the assay on Mus musculus [24] (100 mg/kg), 68%. Also, the ILS at 500 mg/kg with Mus musculus [23] was 74%. The ILS at 100 mg/kg with Mus musculus [24] (Mus musculus, po) is 68%. In addition, the results for the Weight change difference with Mus musculus [25], with Mus musculus [26] and with Mus musculus [27] were -1 g, -2.2 g and -0.5 g, respectively.
On to `OC[C@H]1O[C@@H](n2cnc3cncnc32)[C@H](O)[C@@H]1O` [NEBULARINE], for which the values for the ILS in the assay on Mus musculus [28] (3.13 mg/kg) and in the assay on Mus musculus [29] (6.25 mg/kg) were 52% and 34%, respectively. In addition, in the assay with Mus musculus [28] (Mus musculus, ip), the ILS at 3.13 mg/kg came out at 60%. Moreover, the ILS at 6.25 mg/kg in the assay on Mus musculus [29] (Mus musculus, ip) is 40%.
